Experimental data gathered from unrelated publications.
Target: Serine/threonine-protein kinase 26 (STK26, Homo sapiens, UniProt Q9P289)

Cn1cncc1[C@@](O)(COc1ccc(C#N)cc1-c1ccc(OC(F)(F)F)cc1)c1ccc(C#N)cc1 — remaining binding (cell-free assay; competition with immobilised ligand; 1 µM): 99%
O=c1[nH]c2ccccc2n1C1CCN(Cc2ccc(-c3[nH]c4cc5ncnc5cc4nc3-c3ccccc3)cc2)CC1 — remaining signal (cell-free assay; 0.5 µM): 102%
COc1ncccc1-c1cnn2ccc(N3CCN(C(=O)OC(C)C)CC3)nc12 — remaining binding (binding; competition with immobilised ligand; 1 µM): 92%
CC(C)(C)c1cc(C=C(C#N)C#N)cc(Br)c1O — remaining activity (enzyme activity; inhibitor; 0.5 µM): 95.2%
Nc1ncc(-c2nc(N3CCOCC3)nc(N3CCOCC3)n2)c(C(F)F)n1 — remaining binding (binding; competition with immobilised ligand; 10 µM): 91%
N#CC1(c2ccccn2)CCN(Cc2cc(C(=O)O)c(=O)n3ccccc23)CC1 — remaining binding (cell-free assay; competition with immobilised ligand; 1 µM): 100%
Cn1cc(-c2cc(F)cc(N3CCn4c(cc5c4CCCC5)C3=O)c2CO)cc(Nc2ccc(N3CCN(C4COC4)CC3)cn2)c1=O — inhibition (enzyme activity; inhibitor; 0.1 µM): 14%
Cc1nn(C)cc1-c1nc2c(N3CCN(Cc4ccc(Cl)cc4)CC3)c(Cl)cnc2[nH]1 — remaining binding (binding; competition with immobilised ligand; 1 µM): 100%
CCN1CCN(Cc2ccc(NC(=O)c3ccc(C)c(/C=C/c4cnc5[nH]ccc5c4OC)c3)cc2C(F)(F)F)CC1 — inhibition (target engagement in cells; inhibitor; chemoproteomics; A-375; 50 nM): -14.9%
